# Only a selection was taken, and hits are over-represented in it overall.
# PvdQ inh – P. aeruginosa PvdQ acylase inhibition | purified PvdQ acylase, fluorescence plate reader | 340,000 tested, 0.063% active | inhibition, % at 10 µM | AID 488965; in the data active = inhibition above about 30%, passing the limit was not always enough
# UPR XBP1 act – activators of adaptive arm of unfolded protein response (XBP1) | activation, % at 20 µM | CHO-XBP1 luciferase reporter, IRE1-XBP1 UPR activation, luminescence; percent of tunicamycin response, DMSO as zero | AID 463104 | 330,000 tested, 0.33% active;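 active = versus positive control, 20 µM dose yields 30% or more activation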
#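 Assay system: CHO-XBP1 luciferase reporter cells; Schedule: 6 h treatment, 37 °C; Detection: glow luminescence from Steady-Glo reagent; Benchmarks: high control tunicamycin 10 µg/mL final, low control DMSO vehicle only.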
# CHOP inh – blocks CHOP induction under ER stress | CHO-K1 CHOP-promoter luciferase, tunicamycin-induced, 15-18 h | inhibition, % at 10 µM | 220,000 tested, 3.8% active;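 active = compounds that reduced the stress-induced luciferase reporter signal by more than about 70% of percent inhibition, limit read from the data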
# UPR CHOP act – apoptotic UPR (CHOP) activation; CHO-CHOP luciferase reporter, luminescence; percent of tunicamycin response over DMSO baseline; activation, % at 10 µM; 330,000 tested, 0.34% active; AID 449763;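 active = at 10 µM dose, activation of 40% or more, normalized to positive control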
#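 Test system: CHO CHOP reporter cells. Input: 500 CHO-CHOP cells per well. Medium: F12 with 10% FBS. Technique: luciferase luminescence. Measure: percent activation relative to tunicamycin control. Dosing: 10 µM compound, 0.5% DMSO. Timing: 16-18 h cell attachment, then 6 h compound exposure, 37 °C.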
# Numbers stand for hits; - = inactive; . = no result shown.
SMILES,PvdQ inh,UPR XBP1 act,CHOP inh,UPR CHOP act
O=C(Cc1c(F)cccc1Cl)Nc1ccccc1C(=O)N1CCCCC1,-,-,.,-
CCCc1nc2sc3c(=O)n(N)cnc3c2c2c1CCCC2,-,-,74,-
c1ccc(-c2noc(CN3CCN(c4ccccc4)CC3)n2)cc1,-,-,85.8,-
CCS(=O)c1ccccc1C(=O)OCC(=O)Nc1ccc2ccccc2c1 (stereo not given),-,-,.,-
COc1ccc(OC)c(C(=O)CSc2nccc(-c3ccc(Br)cc3)n2)c1,-,-,80,-
CCOC(=O)c1ccccc1NC(=O)c1cccnc1,-,-,-,-
CCOC(=O)NC(NCCc1ccccc1)(C(F)(F)F)C(F)(F)F,-,-,70.5,-
CC(C)(C)c1cc(OC(=O)C2CCCC2)ccc1O,-,-,.,-
COc1cc(C)ccc1OCC(=O)OCC(=O)c1[nH]c(C)c(C(C)=O)c1C,-,-,.,-
Nc1ccc(OC(=O)Nc2ccc(O)cc2)cc1,-,-,82,-
CCCCCCCNC(=O)C1(CC2CC(c3cccc(Br)c3)=NO2)CCNCC1 (stereo not given),-,-,.,-
O=C(CC1CCCCC1)N1CCC(c2nc(-c3ccc(S(=O)(=O)N4CCCC4)cc3)no2)CC1,-,-,95,-
Cc1ccccc1Nc1c([N+](=O)[O-])ccc2c1=NC1(CCCCC1)N=2,-,-,76,-
Cc1cc(C)cc(N=Cc2c(O)c3ccccc3oc2=O)c1,-,-,-,-
COc1cc(NC(=O)c2cccs2)c(C(=O)OCC(=O)NC(C)c2ccccc2)cc1OC (stereo not given),-,-,-,-
CCOC(=O)C1=C(C)c2ccccc2N(S(=O)(=O)C(F)(F)F)C1C(=O)OCC (stereo not given),-,-,.,-
COc1ccc(/C=N/NC(=O)CSCC(=O)Nc2ccccc2)cc1OC,-,-,-,-
O=[N+]([O-])c1cccc(C=NNC(=S)NC23CC4CC(CC(C4)C2)C3)c1,-,.,.,.
O=C(CSc1ncnc2c1cnn2-c1ccc(Cl)cc1)NCc1ccc2c(c1)OCO2,-,-,72.4,-
CCOC(=O)[C@H]1[C@H]2COc3ccc(OC)cc3[C@@H]2N2C(=O)CN(CCc3c[nH]c4ccccc34)C(=O)[C@@]12C,-,-,.,-
Cc1ccc(-n2ncc3c(NCc4ccccc4)ncnc32)cc1,-,-,79.9,-
CSc1nc(-c2ccccc2)nc(N2CCOCC2)c1C(C)=O,-,-,-,-
CCOC(=O)C1CCCN(C(=O)C2c3ccccc3Oc3ccccc32)C1 (stereo not given),-,-,76,-
c1ccc(Nc2cccc(Nc3ccccc3)c2)cc1,-,-,74,-
CC(C)c1ccc(CN(C(=O)/C=C/c2ccco2)C2CCS(=O)(=O)C2)cc1 (stereo not given),-,-,-,-
SMILES,PvdQ inh,UPR XBP1 act,CHOP inh,UPR CHOP act
CC(C)Oc1cc(NC(=O)CSCC(=O)Nc2cccc(C(F)(F)F)c2)c(Cl)cc1Cl,-,-,100,-
C=CCn1c(=NC(=O)c2sc3ccccc3c2Cl)sc2cc(S(N)(=O)=O)ccc21,-,-,82,-
COc1ccc(/C=N/NC(=O)c2cccc([N+](=O)[O-])c2)cc1OC,-,-,-,-
CCOc1ccc(-c2nc3scc(-c4cccs4)c3c(=O)[nH]2)cc1,-,-,73,-
Cc1ccc(NC(=O)NCC2CCN(Cc3cccc(Cl)c3)CC2)cc1Cl,-,-,88.6,-
CC(/C=N/NC(=O)c1cc(C(C)(C)C)[nH]n1)=C\c1ccccc1,-,-,76,-
Fc1ccccc1N1CCN(Cc2nc(-c3ccccc3)no2)CC1,-,-,86.3,-
CCOc1ccc(Br)cc1C(=O)Nc1ccc(C(=O)NCC(C)C)cc1,-,-,83,-
COC(=O)c1ccc(N2C(=O)CC(SCC(=O)Nc3ccc(OC)cc3)C2=O)cc1 (stereo not given),-,-,-,-
CC(C)COc1ccc(CSCCNC(=S)Nc2ccccc2)cc1,-,-,83,-
CCCN(CC(=O)Nc1ccc(C)cc1Br)CC(=O)Nc1ccc(F)c(F)c1F,-,-,72,-
O=C(CN1C(=O)NC2(CCOc3ccccc32)C1=O)c1ccc(F)cc1 (stereo not given),-,-,.,-
C=CCOC(=O)C1=C(C)NC(SCC(=O)N(CC)CC)=C(C#N)C1c1ccco1 (stereo not given),-,-,.,-
COc1cccc(CN2CCN(c3cccc(C(F)(F)F)c3)CC2)c1OC,-,-,71.3,-
COc1ccc(/C=C/c2nc(N)nc(-c3ccccc3O)n2)cc1OC,-,-,79,-
CC(C)CNC(=O)C1CCCN(C(=O)NCc2ccccc2)C1 (stereo not given),-,-,-,-
COc1ccccc1C(=O)NC(CCSC)C(=O)OC(C)C(N)=O (stereo not given),-,-,-,-
COc1ccc(OCC(O)CNC(=O)Nc2cc(F)ccc2C)cc1 (stereo not given),-,-,-,-
Cc1cccc(NC(=O)Cn2c(O)c(N=NC(=O)c3ccncc3)c3ccccc32)c1,-,-,83.9,-
COc1cccc(S(=O)(=O)NCc2ccc(C(=O)Nc3cccc(Cl)c3)cc2)c1,-,-,71,-
NC(=O)CC(NC(=O)Cc1ccc(Br)cc1)c1ccc(N2CCN(c3ccc(F)cc3)CC2)c([N+](=O)[O-])c1 (stereo not given),-,-,85,-
CCOC(=O)c1c(N)sc2c1CCC(CC)C2 (stereo not given),-,-,77,-
CC1Cc2nc(SCC(=O)Nc3ccc(F)cc3)n(C)c(=O)c2S1 (stereo not given),-,-,-,-
Cc1ccc(-c2nc3ccccc3o2)cc1NC(=S)NC(=O)c1cc2ccccc2o1,-,.,84.8,.
CCc1nc2ccccc2c(=O)n1NC(=O)c1c(O)c2cccc3c2n(c1=O)CCC3,-,-,95,-
SMILES,PvdQ inh,UPR XBP1 act,CHOP inh,UPR CHOP act
O=C(COC(=O)C1(c2ccccc2F)CCCC1)N1CCOCC1,-,-,-,-
CN(Cc1ccccc1)Cc1nc2c(c(=O)n(C)c(=O)n2C)n1CCCc1ccccc1,-,-,77,-
Cc1cc(NC(c2ccc(Cl)cc2)c2ccc3cccnc3c2O)no1 (stereo not given),-,-,80,-
CCCc1ccc(/C=C2\C(=O)c3ccccc3C(O)=C2C(=O)OCC)cc1,.,-,86,-
COC(=O)C1=C(C(=O)OC)[C@@H]2Nc3ccccc3[C@@]23C[C@@H](C(=O)OC)N(C(=O)c2ccco2)C3=N1,-,-,.,-
CCOC(=O)c1cnn(-c2ccccc2)c1NC(=O)CSc1nnc(-c2cccs2)n1CC,-,-,-,-
Brc1ccc(-c2nc(N/N=C/c3cccnc3)c3ccccc3n2)cc1,-,-,74,-
COc1ccccc1N1CCN(C(=O)c2c(-c3c(F)cccc3Cl)noc2C)CC1,-,-,.,-
c1ccc(OCCOc2cccc3cccnc23)cc1,-,-,-,-
O=C(Nc1ccc(N=Nc2ccccc2)cc1)c1ccccc1Cl,-,-,-,-
CC1CN(C(=O)COC(=O)c2ccc(Cl)nc2)CC(C)O1 (stereo not given),-,-,-,-
CCOP(=O)(OCC)c1nc(-c2ccc(Cl)cc2)oc1NCc1ccccc1,-,-,92,-
CC(C)n1nnnc1SCC(=O)N1CCN(Cc2ccc3c(c2)OCCO3)CC1,-,-,.,-

# Assay outcomes: PubChem BioAssay, several laboratories
